The record followed here is ChEMBL document CHEMBL2434860, “Nitroreductase-activated nitric oxide (NO) prodrugs” (Bioorg Med Chem Lett, 2013).

Series [1] is described as follows: Half life in aqueous buffer assessed as nitric oxide release at pH 7.4. The class given is physicochemical.
A short description of series [2]: Prodrug conversion in phosphate buffer at pH 7.0 assessed as Escherichia coli NTR-mediated decomposition measuring compound remaining at 50 uM after 1 hr by HPLC analysis in presence of NADPH. The class given is physicochemical. The note with it: pH 7, 1 h. Put shortly:
(§1)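 Compound at 50 µM (from a 10 mM DMSO stock) was stirred at 37 °C in pH 7.0 phosphate buffer with NADPH, with or without E. coli nitroreductase; the blank had no enzyme. After 1 h, an aliquot was analysed by reverse-phase C-18 HPLC (70% MeCN:H2O, 1 mL/min) for compound remaining. Values are averages of two independent runs.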

Series [3] deals with DLD-1. The series can be described thus: Antiproliferative activity against human DLD1 cells assessed as cell viability at 75 uM after 72 hrs by MTT assay in absence of Escherichia coli NTR and presence of NADPH. The class given is functional. The note with it: DLD-1, 72 h, read-out: Activity. Put shortly:
(§2)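 DLD-1 human colon adenocarcinoma cells seeded at 3 × […] cells/well overnight in complete RPMI 1640. Treated with compound from DMSO stock (1% DMSO final), with or without E. coli nitroreductase (6 mg/2 mL DPBS stock) and NADPH (0.5 mM stock in DPBS). Incubated 72 h at 37 °C. MTT added for 4 h, formazan dissolved in DMSO, absorbance read at 570 nm for viability.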
On the technique in general: Tetrazolium dyes change colour on reduction, which living cells bring about.

A short description of series [4]: Stability of the compound in phosphate buffer at pH 7.0 assessed as compound remaining at 50 uM after 1 hr by HPLC analysis in absence of Escherichia coli NTR and presence of NADPH. Type of series: physicochemical. The note with it: pH 7, 1 h. The method in brief:
as §1

Series [5] can be described thus: Prodrug conversion in phosphate buffer at pH 7.0 assessed as Escherichia coli NTR-mediated decomposition measuring nitric oxide release at 50 uM after 1 hr by chemiluminescence assay in presence of NADPH. Type of series: physicochemical. The note with it: pH 7, 1 h. The method in brief:
(§3)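 Compound at 50 µM was incubated at 37 °C in pH 7.0 phosphate buffer with NADPH, with or without E. coli nitroreductase. After 1 h, an aliquot was injected into a chemiluminescence NO analyser (argon carrier) whose reservoir held NaI/acetic acid, so nitrite was also counted as NO. The signal was calibrated against NaNO2 standards. Values are averages of two independent runs.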

A short description of series [6]: Stability of the compound in phosphate buffer at pH 7.0 assessed as nitric oxide release at 50 uM after 1 hr by chemiluminescence assay in absence of Escherichia coli NTR and presence of NADPH. Type of series: physicochemical. The following applies: pH 7, 1 h. The method in brief:
as §3

Series [7] deals with DLD-1. The series can be described thus: Antiproliferative activity against human DLD1 cells assessed as cell viability at 75 uM after 72 hrs by MTT assay in presence of Escherichia coli NTR and NADPH relative to control. Type of series: functional. The following applies: DLD-1, 72 h, read-out: Activity. The method in brief:
as §2

Series [8] relates to DLD-1. The series can be described thus: Antiproliferative activity against human DLD1 cells assessed as cell viability at 25 uM after 72 hrs by MTT assay in absence of Escherichia coli NTR and presence of NADPH (reference value: 74.8%). The note with it: DLD-1, 72 h, read-out: Activity. The class given is functional. The method in brief: as §2
The test system of series [9] is DLD-1. The series can be described thus: Antiproliferative activity against human DLD1 cells assessed as cell viability at 1 uM after 72 hrs by MTT assay in presence of Escherichia coli NTR and NADPH (reference value: 86.3%). Type of series: functional. The note with it: DLD-1, 72 h, read-out: Activity. The method in brief: as §2
Series [10] in a line: Prodrug conversion in phosphate buffer at pH 7.4 assessed as Escherichia coli NTR-mediated decomposition measuring nitric oxide release at 50 uM after 5 mins. The class given is physicochemical. The following applies: pH 7.4, 5 min. The method in brief: (§4)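 Compound at 50 µM was reacted with E. coli nitroreductase and NADPH in phosphate buffer at pH 6.5 or at pH 7.4 (PBS), stirred at 37 °C. Aliquots were injected at set time points into a chemiluminescence NO analyser with an NaI/acetic acid reservoir, which also converts nitrite to NO. The signal was calibrated with NaNO2 standards.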

Series [11] deals with HeLa. The series can be described thus: Cytotoxicity against human HeLa cells assessed as cell viability at 25 uM after 72 hrs by MTT assay in absence of Escherichia coli NTR and NADPH (reference value: 88.2%). Type of series: functional. The note with it: read-out: Activity.
Series [12] has as its system HeLa. In words: Cytotoxicity against human HeLa cells assessed as cell viability at 25 uM after 72 hrs by MTT assay in presence of Escherichia coli NTR and NADPH (reference value: 67.2%). Type of series: functional. The following applies: read-out: Activity.
Series [13] has as its system HeLa. In words: Cytotoxicity against human HeLa cells assessed as cell viability at 1 uM after 72 hrs by MTT assay in absence of Escherichia coli NTR and NADPH (reference value: 88.2%). The class given is functional. The note with it: read-out: Activity.
For series [14], the system named is HeLa. In words: Cytotoxicity against human HeLa cells assessed as cell viability at 10 uM after 72 hrs by MTT assay in presence of Escherichia coli NTR and NADPH (reference value: 67.2%). The following applies: read-out: Activity. Type of series: functional.
The subject of series [15] is DLD-1. In words: Antiproliferative activity against human DLD1 cells assessed as cell viability at 25 uM after 72 hrs by MTT assay in presence of Escherichia coli NTR and NADPH (reference value: 86.3%). The following applies: DLD-1, 72 h, read-out: Activity. Type of series: functional. The method in brief:
as §2

In series [16] the test system is DLD-1. The series can be described thus: Antiproliferative activity against human DLD1 cells assessed as cell viability at 10 uM after 72 hrs by MTT assay in presence of Escherichia coli NTR and NADPH (reference value: 86.3%). Type of series: functional. The note with it: DLD-1, 72 h, read-out: Activity. The method in brief: as §2
Series [17] relates to HeLa. The series can be described thus: Cytotoxicity against human HeLa cells assessed as cell viability at 1 uM after 72 hrs by MTT assay in presence of Escherichia coli NTR and NADPH (reference value: 67.2%). Type of series: functional. The note with it: read-out: Activity.
In series [18] the test system is DLD-1. The series can be described thus: Antiproliferative activity against human DLD1 cells assessed as cell viability at 10 uM after 72 hrs by MTT assay in absence of Escherichia coli NTR and presence of NADPH (reference value: 74.8%). The class given is functional. The note with it: DLD-1, 72 h, read-out: Activity. Put shortly:
as §2

In series [19] the test system is DLD-1. In words: Antiproliferative activity against human DLD1 cells assessed as cell viability at 1 uM after 72 hrs by MTT assay in absence of Escherichia coli NTR and presence of NADPH (reference value: 74.8%). The class given is functional. The note with it: DLD-1, 72 h, read-out: Activity. The method in brief: as §2
Series [20] has as its system HeLa. The series can be described thus: Cytotoxicity against human HeLa cells assessed as cell viability after 72 hrs by MTT assay in presence of Escherichia coli NTR and NADPH. Type of series: functional, cell-based.
Series [21] concerns HeLa. In words: Cytotoxicity against human HeLa cells assessed as cell viability at 10 uM after 72 hrs by MTT assay in absence of Escherichia coli NTR and NADPH (reference value: 88.2%). The note with it: read-out: Activity. The class given is functional.
The nature of series [22]: Prodrug conversion in phosphate buffer at pH 6.5 assessed as Escherichia coli NTR-mediated decomposition measuring nitric oxide release at 50 uM after 5 mins. Type of series: physicochemical. The note with it: pH 6.5, 5 min. Put shortly:
as §4

Series [23] deals with DLD-1. The series can be described thus: Antiproliferative activity against human DLD1 cells assessed as cell viability at 50 uM after 72 hrs by MTT assay in presence of Escherichia coli NTR and NADPH (reference value: 107.4%). The following applies: DLD-1, 72 h, read-out: Activity. Type of series: functional. The method in brief: as §2
In series [24] the test system is DLD-1. In words: Antiproliferative activity against human DLD1 cells assessed as cell viability at 25 uM after 72 hrs by MTT assay in absence of Escherichia coli NTR and NADPH (reference value: 107.4%). Type of series: functional. The following applies: DLD-1, 72 h, read-out: Activity. The method in brief:
as §2

Series [25] relates to DLD-1. In words: Antiproliferative activity against human DLD1 cells assessed as cell viability at 100 uM after 72 hrs by MTT assay in presence of Escherichia coli NTR and NADPH (reference value: 107.4%). The class given is functional. The following applies: DLD-1, 72 h, read-out: Activity. Put shortly:
as §2

Series [26] has as its system DLD-1. The series can be described thus: Cytotoxicity against human DLD1 cells assessed as cell viability at 25 uM after 72 hrs by MTT assay in presence of Escherichia coli NTR and NADPH (reference value: 107.4%). Type of series: functional. The following applies: DLD-1, 72 h, read-out: Activity. The method in brief:
as §2

Series [27] deals with DLD-1. The series can be described thus: Antiproliferative activity against human DLD1 cells assessed as cell viability at 100 uM after 72 hrs by MTT assay in absence of Escherichia coli NTR and NADPH (reference value: 107.4%). The following applies: DLD-1, 72 h, read-out: Activity. The class given is functional. Put shortly: as §2
Series [28] relates to DLD-1. In words: Antiproliferative activity against human DLD1 cells assessed as cell viability at 50 uM after 72 hrs by MTT assay in absence of Escherichia coli NTR and NADPH (reference value: 107.4%). The class given is functional. The following applies: DLD-1, 72 h, read-out: Activity. Put shortly:
as §2

As for `[Na+].[O-]/N=[N+](\[O-])N1CCCC1`, the t1/2 in series [1] is recorded as 2 s.

As for `CN(C)/[N+]([O-])=N/OCc1ccc([N+](=O)[O-])cc1`, the Stability in series [2] is 60%; in series [4], “Stable”; in series [6], “Stable”. Moreover, the viability at 75 µM is 74.7% in series [3] and 32.2% in series [7]. For the same compound, the Drug metabolism in series [5] amounted to 13.6 µM.

Turning to `O=[N+]([O-])c1ccc(CO/N=[N+](\[O-])N2CCCC2)cc1`, the figures for the Stability in series [2], in [4] and in series [6] were 28%, “Stable” and “Stable”, respectively. Moreover, the viability at 75 µM is 68.6% in series [3] and 48.5% in series [7]. In addition, the Drug metabolism in [5] is 18.3 µM.

Turning to `CC1CCCCN1/[N+]([O-])=N/OCc1ccc([N+](=O)[O-])cc1` (configuration not stated), the viability at 25 µM in [8] amounted to 63.7%; in series [11], 24.6%; in series [12] it was 6.9%; in series [15], 12.5%. Also, the Stability in series [2] was 31%; in series [4], “Stable”; in series [6] it was “Stable”. The viability at 1 µM in [9] is 38.6%; in series [13], 76.9%; in [17], 56.6%; in series [19], 82.1%. The viability at 75 µM in [3] was 53%; in [7] it was 10.2%. Moreover, the Drug metabolism in [10] worked out at 17 µM; in series [5], 19.7 µM; in [22], 6 µM. Also, the viability at 10 µM amounted to 31.1% in series [14], 30.8% in series [16], 69.1% in series [18] and 65.3% in [21]. Further, in series [20], the Activity entry is “Dose-dependent effect”.

Consider `O=C(OCc1ccc([N+](=O)[O-])cc1)c1ccccc1`, for which the figures for the viability at 50 µM in series [23] and in [28] were 85.5% and 89.2%, respectively. The Stability in series [2] is on record as 68%; in series [4] it was “Stable”; in series [6], “Stable”. The viability at 25 µM in [24] was found to be 98.3%; in series [26] it was 93.4%. For the same compound, the viability at 100 µM in [25] came out at 50.5%; in series [27], 84.5%. Further, the Drug metabolism in series [5] came out at 1.1 µM.

With `CN(C)/[N+]([O-])=N/[O-].[Na+]`, the t1/2 in series [1] was determined as 24 s.

As for `CCN(CC)/[N+]([O-])=N/OCc1ccc([N+](=O)[O-])cc1`, the Stability in [2] is listed as 60%; in series [4] it was “Stable”; in [6] it was “Stable”. The viability at 75 µM came to 79.2% in [3] and 27.5% in [7]. The Drug metabolism in series [5] amounted to 6.8 µM.

In the case of `CCN(CC)/[N+]([O-])=N/[O-].[Na+]`, the t1/2 in [1] worked out at 120 s.
